Test results reported in PubChem BioAssay AID561 (The Scripps Research Institute Molecular Screening Center, 2006).
Screen size: about 65,000 compounds; about 280 (0.43%) were called active.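 Rule for the calls: active = inhibition above the mean of all tested compounds plus 3 SD (cut at about 52% in these data); inactive = the rest.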 Shown is part of a subset that was picked to be rich in actives.

These molecules were tested against Nuclear receptor ROR-alpha (Homo sapiens) (UniProt P35398) (assay: inhibitors of orphan receptor RORA, primary screen, cell-based, luminescence (AID 561;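 note: 0% = RORA-transfected cells with DMSO and 100% = mock-transfected cells lacking RORA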)). Conditions: CHO-K1 Gal4-RORA LBD luciferase reporter, at 10 µM, active compounds read high.
Nuclear receptor ROR-alpha (Homo sapiens), sequence (P35398 whole entry, looked up, the tested form may be a part): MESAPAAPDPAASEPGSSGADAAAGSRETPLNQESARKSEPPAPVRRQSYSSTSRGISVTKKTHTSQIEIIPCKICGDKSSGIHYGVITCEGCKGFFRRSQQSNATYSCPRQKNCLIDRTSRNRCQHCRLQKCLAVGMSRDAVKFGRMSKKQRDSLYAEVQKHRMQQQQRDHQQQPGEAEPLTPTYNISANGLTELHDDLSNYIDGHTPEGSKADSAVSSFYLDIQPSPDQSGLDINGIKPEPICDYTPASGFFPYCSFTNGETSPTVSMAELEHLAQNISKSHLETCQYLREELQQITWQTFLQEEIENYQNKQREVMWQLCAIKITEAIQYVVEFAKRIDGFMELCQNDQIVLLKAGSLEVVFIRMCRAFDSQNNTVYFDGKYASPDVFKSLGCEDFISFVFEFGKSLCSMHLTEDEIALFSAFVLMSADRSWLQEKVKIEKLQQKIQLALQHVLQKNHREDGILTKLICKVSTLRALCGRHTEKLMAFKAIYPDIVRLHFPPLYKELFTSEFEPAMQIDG
Procedure, shortened: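 Material: transiently transfected CHO-K1 cells, Gal4-DBD/human RORA-LBD fusion plus 5xGal4-luciferase reporter; doses: single concentration per compound, 10 µM final; incubation: 20 h at 37 °C; detection: luminescence from basal luciferase reporter expression; read-out: % inhibition of basal luciferase versus +RORA/-RORA DMSO controls; replication: tested once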

inhibition, inactive:
COCn1c(COc2ccccc2)nc2ccccc21 -53.4%
O=C(Nc1cccc(-c2nnc(-c3ccccc3)o2)c1)C1CCCO1 (centres undefined) -61.1%
O=C(Cn1c(-c2cncs2)nc2ccccc21)NC1CCCC1 19.7%
O=C(NCc1ccccc1)C1C(=O)N(Cc2ccccc2)C(=O)C1C1(O)CCCC1 (centres undefined) 13%
O=C(Nc1ccc(Cl)cc1)c1ccsn1 -59.5%
CCCN(CCC)CCNC(=O)c1cc2c(C)nc3ccccc3c2o1 -1.5%
Clc1ccc(C2CC(c3cccs3)n3ncnc3N2)cc1Cl (centres undefined) -4.7%
Cc1cccc(NC(=O)c2ccc3ccccc3n2)n1 -83%
O=C1c2ccccc2C(=O)N1c1ccccc1S(=O)C(F)(F)F (centres undefined) -6.1%
CC(=O)c1cnc(Nc2nc(C)c3cc(C)ccc3n2)nc1C 26.5%
CCOC(=O)C1=C(CC)Nc2ccccc2N=C1NC(=O)c1cccc(S(=O)(=O)N2CCCC2)c1 -0.9%
CCN(CC)S(=O)(=O)c1cc(C(=O)Nc2ccccn2)ccc1C -59.6%
CC(=O)Nc1ccc(-c2nn3c(C)nnc3s2)cc1C 10.7%
COc1ccc(C(=O)Nc2ccc3c(c2)OCO3)cc1OC -69.8%
CCNS(=O)(=O)c1ccc(NC(=O)Nc2cccc(OC)c2)cc1 10%
O=C(CC1OC(=O)c2ccccc21)NC1CCCCC1 (centres undefined) 7.6%
N#Cc1nc(Cc2ccccc2)oc1NCCc1ccccc1 -54.1%
COc1cc(OC)c(C(=O)Nc2ccc(N(C)C)cc2)cc1OC -58.1%
Cn1c(=O)c2c(nc(N3CCCCCC3)n2CC(O)COc2ccc(Cl)cc2)n(C)c1=O (centres undefined) -1%
COc1cccc(N2CCN(C(=O)C3CCCN(S(=O)(=O)c4cnc[nH]4)C3)CC2)c1 (centres undefined) 4.9%
CCC(CC)C(=O)Nc1cccc(C(=O)N2CCCC2)c1 -11%
COc1ccccc1CNC(=O)C1CCCN(S(=O)(=O)c2cccc3cccnc23)C1 (centres undefined) 5.2%
O=C(Nc1cccc(Cl)c1)OCc1ccccn1 -69.9%
CC(C)c1ccc(NC(=O)NC2CCCCC2)cc1 -85.1%
COc1ccc(NC(=O)c2cccc(NC(=O)c3ccco3)c2)c(OC)c1 -19%
Fc1ccccc1OCCSc1nc2ccccc2o1 -26.2%
O=c1[nH]c(-c2ccccc2)c(-c2ccccc2)[nH]1 23.5%
CN(Cc1ccccc1)c1nc2c(c(=O)[nH]c(=O)n2C)n1CCSc1nc2ccccc2[nH]1 -1.9%
CCOC(=O)Cc1c(C)nc2c(C#N)c(C)nn2c1C -2.8%
CCCCOc1ccc(-c2ncc(C(=O)OCC)c(N)n2)cc1 -59.3%
COc1ccccc1CNC(=O)CCCNS(=O)(=O)c1cccc2nsnc12 12.8%
CC(C)(C)NC(=O)Cn1nnc(-c2ccccc2Cl)n1 -65.9%
CCn1c(=N)c(S(=O)(=O)c2ccc(F)cc2)cc2c(=O)n3ccccc3nc21 13.5%
COc1ccc(C(=O)CSc2nnc(COc3ccccc3)n2Cc2ccco2)cc1 -7.7%
O=C(Nc1ccon1)c1cccc(Cl)c1 2.2%
CC(=O)Nc1ccc(-c2cn3cccnc3n2)cc1 -27%
O=C(CN1C(=O)c2ccccc2S1(=O)=O)N1CCc2ccccc21 37.4%
Cc1ccc(Cn2ccc(NC(=O)C3C4CCC(C4)C3C(=O)O)n2)cc1 (centres undefined) -14.2%
Oc1ccc(Cl)cc1/C=N/c1nc2ccccc2[nH]1 -51.7%
COc1ccc(N=Cc2c(O)[nH]c3ccccc23)cc1OC -55.7%
C=C(C)CSc1nc(N)c2c3c(sc2n1)CCC3 -56.2%
CCOc1ccccc1NC(=O)CCN1CCN(S(=O)(=O)c2ccc(OC)cc2)CC1 0.6%
CCN1C(=O)/C(=C2\SC(N3CCCCC3)=NC2=O)c2ccccc21 -84.9%
Cc1cc2nc(-c3ccc(NC(=O)c4cccnc4)cc3)oc2cc1C -71.6%

inhibition, active:
C=CCOc1nc2c(c(=O)n(C)c(=O)n2C)n1Cc1ccc(Cl)cc1Cl 63.5%
Cn1c(-c2ccco2)nc2cc3ccccc3cc21 68.8%
Cc1oc2nc(SCC(=O)NCc3cccnc3)nc(N)c2c1C 72.8%
c1c2c(cc3sc(N4CCCCC4)nc13)OCCO2 75.4%
CCOc1cc(C(=O)N2CCc3cc(OC)c(OC)cc3C2)ccc1OC(F)F 57.3%
